Test results as given in ChEMBL document CHEMBL1146182, “Synthesis and cytotoxic evaluation of combretafurans, potential scaffolds for dual-action antitumoral agents” (J Med Chem, 2006).
Calls of active or inactive are those of the source. No cut-off for these calls is given here.

What was measured:
SH-SY5Y [1] = experiment: Cytotoxicity against SHSY5Y cell line by MTT assay; assay type: functional, cell-based; conditions: Homo sapiens
Tubulin (Homo sapiens) [2] = molecular target: T1, Tubulin (Homo sapiens) (UniProt P68371+Q9H4B7+P0DPH7+P68366+Q13509+Q71U36+P04350+Q3ZCM7+P07437+P68363+Q9BQE3+Q6PEY2+Q13885+Q9BVA1+Q9BUF5); experiment: Inhibition of tubulin polymerization; assay type: protein-complex assay
Method in brief: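 Whole-cell (in vivo) tubulin polymerization assay in neuroblastoma cells. Cells are incubated overnight with a high inhibitor concentration. Proteins are then extracted in the presence of paclitaxel so that the tubulin polymerization state is frozen at extraction.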

SH-SY5Y [3] = experiment: Cell cycle arrest in SHSY5Y cells by accumulation at G2 phase after 12 hrs; assay type: functional, Homo sapiens
SH-SY5Y [4] = experiment: Cell cycle arrest in SHSY5Y cells by accumulation at G1 phase after 4 hrs; assay type: functional, Homo sapiens
Tubulin (Homo sapiens) [5] = molecular target: T1, Tubulin (Homo sapiens); experiment: Induction of tubulin depolymerization at 2.9 nM after 24 hrs; assay type: protein-complex assay
SH-SY5Y [6] = experiment: Cell cycle arrest in SHSY5Y cells by accumulation at S phase after 4 hrs; assay type: functional, Homo sapiens
SH-SY5Y [7] = experiment: Cell cycle arrest in SHSY5Y cells by accumulation at S phase after 24 hrs; assay type: functional, Homo sapiens
SH-SY5Y [8] = experiment: Cell cycle arrest in SHSY5Y cells by accumulation at S phase after 8 hrs; assay type: functional, Homo sapiens
SH-SY5Y [9] = experiment: Cell cycle arrest in SHSY5Y cells by accumulation at G1 phase after 8 hrs; assay type: functional, Homo sapiens
SH-SY5Y [10] = experiment: Cell cycle arrest in SHSY5Y cells by accumulation at G2 phase after 8 hrs; assay type: functional, Homo sapiens
SH-SY5Y [11] = experiment: Cell cycle arrest in SHSY5Y cells by accumulation at G2 phase after 4 hrs; assay type: functional, Homo sapiens
SH-SY5Y [12] = experiment: Cell cycle arrest in SHSY5Y cells by accumulation at G2 phase after 24 hrs; assay type: functional, Homo sapiens
SH-SY5Y [13] = experiment: Cell cycle arrest in SHSY5Y cells by accumulation at G1 phase after 12 hrs; assay type: functional, Homo sapiens
SH-SY5Y [14] = experiment: Cell cycle arrest in SHSY5Y cells by accumulation at S phase after 12 hrs; assay type: functional, Homo sapiens
SH-SY5Y [15] = experiment: Cell cycle arrest in SHSY5Y cells by accumulation at G1 phase after 24 hrs; assay type: functional, Homo sapiens
Tubulin (Homo sapiens) [16] = molecular target: T1, Tubulin (Homo sapiens); experiment: Induction of tubulin depolymerization at 35.8 nM after 24 hrs; assay type: protein-complex assay
SH-SY5Y [17] = experiment: Cytotoxicity against SHSY5Y cell line upto 1 uM by MTT assay; assay type: functional, cell-based; conditions: Homo sapiens
Tubulin (Homo sapiens) [18] = molecular target: T1, Tubulin (Homo sapiens); experiment: Induction of tubulin depolymerization at 231 nM after 24 hrs; assay type: protein-complex assay

For `COc1ccc(-c2cocc2-c2cc(OC)c(OC)c(OC)c2)cc1[N+](=O)[O-]`, the IC50 (SH-SY5Y [1]) was 245 nM and the Activity (Tubulin (Homo sapiens) [2]) was “Active”.
In the case of `COc1ccc(-c2cocc2-c2cc(OC)c(OC)c(OC)c2)cc1`, the IC50 (SH-SY5Y [1]) is reported as 39 nM.
With `COc1ccc(-c2cocc2-c2cc(OC)c(OC)c(OC)c2)cc1O` the IC50 (SH-SY5Y [1]) was 2.9 nM, the Activity (Tubulin (Homo sapiens) [2]) was “Active” and the Activity (SH-SY5Y [3]) was 38%. For the same compound, the Activity (SH-SY5Y [4]) was 33%, the Activity (Tubulin (Homo sapiens) [5]) was “Active” and the Activity (SH-SY5Y [6]) was 53%. The Activity (SH-SY5Y [7]) was 85%, the Activity (SH-SY5Y [8]) was 58% and the Activity (SH-SY5Y [9]) was 87%. It also gave an Activity (SH-SY5Y [10]) of 55%, an Activity (SH-SY5Y [11]) of 33% and an Activity (SH-SY5Y [12]) of 45%. For the same compound, the Activity (SH-SY5Y [13]) was 47%, the Activity (SH-SY5Y [14]) was 43% and the Activity (SH-SY5Y [15]) was 70%.
`COc1ccc(-c2coc(C=O)c2-c2cc(OC)c(OC)c(OC)c2)cc1` was tested, and the IC50 (SH-SY5Y [1]) was 35.8 nM, the Activity (Tubulin (Homo sapiens) [2]) was “Active” and the Activity (SH-SY5Y [3]) was 55%. It also gave an Activity (SH-SY5Y [4]) of 53%, an Activity (SH-SY5Y [6]) of 54% and an Activity (SH-SY5Y [7]) of 78%. The Activity (SH-SY5Y [8]) was 46%, the Activity (Tubulin (Homo sapiens) [16]) was “inactive” and the Activity (SH-SY5Y [9]) was 74%. It also gave an Activity (SH-SY5Y [10]) of 25%, an Activity (SH-SY5Y [11]) of 41% and an Activity (SH-SY5Y [12]) of 81%. It also gave an Activity (SH-SY5Y [13]) of 50%, an Activity (SH-SY5Y [14]) of 39% and an Activity (SH-SY5Y [15]) of 58%.
In the case of `COc1cc(-c2cocc2-c2ccc3c(c2)OCO3)cc(OC)c1OC`, the Activity (Tubulin (Homo sapiens) [2]) is reported as “Active” and the Activity (SH-SY5Y [17]) is reported as “inactive”.
For `COc1ccc(/C=C\c2cc(OC)c(OC)c(OC)c2)cc1O` [COMBRETASTATIN A4], the IC50 (SH-SY5Y [1]) was 1.6 nM, the Activity (Tubulin (Homo sapiens) [2]) was “Active” and the Activity (SH-SY5Y [3]) was 52%. The Activity (SH-SY5Y [4]) was 69%, the Activity (SH-SY5Y [6]) was 49% and the Activity (SH-SY5Y [7]) was 83%. For the same compound, the Activity (SH-SY5Y [8]) was 79%, the Activity (SH-SY5Y [9]) was 66% and the Activity (SH-SY5Y [10]) was 55%. The Activity (SH-SY5Y [11]) was 82%, the Activity (SH-SY5Y [12]) was 92% and the Activity (SH-SY5Y [13]) was 64%. For the same compound, the Activity (SH-SY5Y [14]) was 83% and the Activity (SH-SY5Y [15]) was 25%.
`COc1ccc(-c2c(-c3cc(OC)c(OC)c(OC)c3)coc2/C=N/NC(=O)CCCC(=O)O)cc1` was tested, and the IC50 (SH-SY5Y [1]) was 1670 nM and the Activity (Tubulin (Homo sapiens) [2]) was “Active”.
In the case of `COc1ccc(-c2cocc2-c2cc(OC)c(OC)c(OC)c2)cc1N`, the IC50 (SH-SY5Y [1]) is reported as 5.1 nM and the Activity (Tubulin (Homo sapiens) [2]) is reported as “Active”.
For `COc1ccc(-c2c(-c3cc(OC)c(OC)c(OC)c3)coc2C=O)cc1`, the IC50 (SH-SY5Y [1]) was 231 nM, the Activity (Tubulin (Homo sapiens) [2]) was “Active” and the Activity (Tubulin (Homo sapiens) [18]) was “Active”. For the same compound, the Activity (SH-SY5Y [3]) was 82%, the Activity (SH-SY5Y [4]) was 32% and the Activity (SH-SY5Y [6]) was 54%. It also gave an Activity (SH-SY5Y [7]) of 29%, an Activity (SH-SY5Y [8]) of 84% and an Activity (SH-SY5Y [9]) of 93%. For the same compound, the Activity (SH-SY5Y [10]) was 23%, the Activity (SH-SY5Y [11]) was 62% and the Activity (SH-SY5Y [12]) was 25%. The Activity (SH-SY5Y [13]) was 42%, the Activity (SH-SY5Y [14]) was 79% and the Activity (SH-SY5Y [15]) was 77%.
